Data published in ChEMBL document CHEMBL2311413, “N-cinnamoylated chloroquine analogues as dual-stage antimalarial leads” (J Med Chem, 2013).
The source made the active and inactive calls. No cut-off for these calls is given here.

Assays:
Plasmodium berghei [1] = assay: Antiplasmodial activity against Plasmodium berghei liver stage form transfected in human Huh-7 cells assessed as cell viability after 48 hrs by luciferase reporter gene assay; assay type: functional, organism-based; conditions: Huh-7, 48 h
Plasmodium falciparum [2] = assay: Antiplasmodial activity against CQ-resistant Plasmodium falciparum W2 blood stage form after 48 hrs by FACSort cytometry; assay type: functional, organism-based; conditions: W2, 48 h
[3] = Inhibition of beta-hematin formation at 0.1 to 1 mM after 48 hrs relative to control; assay type: functional
Summary of the method: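 Compounds in DMSO, 0.1−1 mM, added in triplicate to hemin chloride in DMSO (5.2 mg/mL). Formation started with 0.2 M acetate buffer pH 4.4, then 37 °C for 48 h. After centrifugation, pellet washed four times with DMSO and dissolved in 0.2 M NaOH, diluted 1:6 in 0.1 M NaOH, absorbance at 405 nm. Water and DMSO as negative controls.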

Plasmodium falciparum [4] = assay: Antiplasmodial activity against CQ-resistant Plasmodium falciparum 3D7 blood stage form after 48 hrs by FACSort cytometry; assay type: functional, organism-based; conditions: 3D7, 48 h
Huh-7 = assay: Cytotoxicity against human HuH7 cells assessed as cell viability by AlamarBlue assay; assay type: cell-based
Summary of the method: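 Huh-7 human hepatoma cells grown in RPMI 1640 with 10% FCS, nonessential amino acids, glutamine and 10 mM HEPES pH 7, 37 °C, 5% CO2; 1.2 × 10^4 cells/well seeded the day before. Compound added ~1 h before P. berghei sporozoite infection and renewed at 24 h. Viability read by AlamarBlue per manufacturer's protocol at 48 h post-infection.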

Mus musculus [5] = assay: Toxicity in Plasmodium berghei infected Swiss Webster mouse at 100 mg/kg, ip bid administered for 4 days by Giemsa staining method; assay type: organism-based; parameters: dose 100 mg/kg, route intraperitoneal; conditions: in vivo, 96 h
Summary of the method: (§1)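 Female Swiss Webster mice (n = 5) infected ip with 10^6 P. berghei-infected erythrocytes. Treatment began 2 h later: ip 10, 30 or 100 mg/kg twice daily for 4 days. Chloroquine control at 3, 10 and 30 mg/kg ip twice daily. Daily checks for toxicity and for parasitemia on Giemsa-stained blood smears; survival followed over time.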

Plasmodium berghei [6] = assay: Antimalarial activity against Plasmodium berghei infected in Swiss Webster mouse assessed as increase in survival time at 10 mg/kg, ip bid administered for 4 days by Giemsa staining method relative to untreated control; assay type: functional
Summary of the method: (§2)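 Female Swiss Webster mice (n = 5) infected ip with 10^6 P. berghei-infected erythrocytes. Dosing began 2 h later by ip injection twice daily for 4 days; chloroquine control at 3, 10, 30 mg/kg ip twice daily. Mice checked daily for toxicity and parasitemia (Giemsa-stained blood smears). Survival after treatment start compared with untreated controls.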

Plasmodium berghei [7] = assay: Antimalarial activity against Plasmodium berghei infected in Swiss Webster mouse assessed as increase in survival time at 30 mg/kg, ip bid administered for 4 days by Giemsa staining method relative to untreated control; assay type: functional; summary of the method: as §2
Mus musculus [8] = assay: Toxicity in Plasmodium berghei infected Swiss Webster mouse at 10 to 100 mg/kg, ip bid administered for 4 days by Giemsa staining method; assay type: organism-based; parameters: dose 10-100 mg/kg, route intraperitoneal; conditions: in vivo, 96 h; summary of the method: as §1
Plasmodium berghei [9] = assay: Antimalarial activity against Plasmodium berghei infected in Swiss Webster mouse assessed as increase in survival time at 100 mg/kg, ip bid administered for 4 days by Giemsa staining method relative to untreated control; assay type: functional; conditions: route intraperitoneal; summary of the method: as §2

COc1ccc(/C=C/C(=O)NCCCC(C)Nc2cc(OC)cc3cccnc23)cc1 (stereo not drawn)
IC50 (Plasmodium berghei [1]): 2350 nM
IC50 (Plasmodium falciparum [2]): > 10000 nM

CCN(CC)CCCC(C)Nc1ccnc2cc(Cl)ccc12 (stereo not drawn) [CHLOROQUINE]
IC50 (Plasmodium berghei [1]): 15900 nM
inhibition [3]: > 75%

O=C(/C=C/c1ccc(Br)cc1)NCCCCNc1ccnc2cc(Cl)ccc12
IC50 (Plasmodium berghei [1]): 2280 nM
IC50 (Plasmodium falciparum [4]): 28.8 nM
IC50 (Plasmodium falciparum [2]): 18.2 nM
inhibition [3]: > 75%

Nc1ccc(/C=C/C(=O)NCCCCNc2ccnc3cc(Cl)ccc23)cc1
IC50 (Plasmodium falciparum [4]): 78.1 nM
IC50 (Plasmodium falciparum [2]): 58.8 nM

O=C(/C=C/c1ccccc1[N+](=O)[O-])NCCCNc1ccnc2cc(Cl)ccc12
IC50 (Plasmodium falciparum [4]): 64.2 nM
IC50 (Plasmodium falciparum [2]): 52.1 nM
inhibition [3]: 50%

O=C(/C=C/c1cccc(F)c1)NCCCNc1ccnc2cc(Cl)ccc12
IC50 (Plasmodium falciparum [4]): 138 nM
IC50 (Plasmodium falciparum [2]): 73.3 nM

O=C(/C=C/c1cccc([N+](=O)[O-])c1)NCCCCNc1ccnc2cc(Cl)ccc12
IC50 (Plasmodium falciparum [4]): 42.1 nM
IC50 (Plasmodium falciparum [2]): 26.2 nM

O=C(/C=C/c1ccc(Cl)cc1)NCCCNc1ccnc2cc(Cl)ccc12
IC50 (Plasmodium falciparum [4]): 46.5 nM
IC50 (Plasmodium falciparum [2]): 41.6 nM
inhibition [3]: 50%

O=C(/C=C/c1ccc(Cl)cc1)NCCCCCNc1ccnc2cc(Cl)ccc12
IC50 (Plasmodium berghei [1]): 1620 nM
IC50 (Plasmodium falciparum [2]): 25.1 nM

COc1ccc(/C=C/C(=O)NCCCCNc2ccnc3cc(Cl)ccc23)cc1OC
Activity (Huh-7): Non-toxic
IC50 (Plasmodium berghei [1]): 4050 nM
IC50 (Plasmodium falciparum [2]): 111 nM

O=C(/C=C/c1cccc([N+](=O)[O-])c1)NCCCNc1ccnc2cc(Cl)ccc12
IC50 (Plasmodium falciparum [4]): 52.7 nM
IC50 (Plasmodium falciparum [2]): 50.3 nM
inhibition [3]: 50%

O=C(/C=C/c1ccccc1)NCCCCNc1ccnc2cc(Cl)ccc12
IC50 (Plasmodium berghei [1]): 1060 nM
IC50 (Plasmodium falciparum [4]): 62.9 nM
IC50 (Plasmodium falciparum [2]): 46.6 nM

COc1ccc(/C=C/C(=O)NCCCNc2ccnc3cc(Cl)ccc23)cc1
IC50 (Plasmodium berghei [1]): 4020 nM
IC50 (Plasmodium falciparum [4]): 49.5 nM
IC50 (Plasmodium falciparum [2]): 55.1 nM

CC(C)c1ccc(/C=C/C(=O)NCCCCNc2ccnc3ccccc23)cc1
IC50 (Plasmodium falciparum [2]): 115 nM

CN(C)c1ccc(/C=C/C(=O)NCCCCNc2ccnc3cc(Cl)ccc23)cc1
IC50 (Plasmodium falciparum [2]): 25.8 nM
inhibition [3]: 50%

O=C(/C=C/c1ccccc1)NCCCNc1ccnc2cc(Cl)ccc12
IC50 (Plasmodium falciparum [4]): 141 nM
IC50 (Plasmodium falciparum [2]): 74.8 nM

O=C(/C=C/c1ccc([N+](=O)[O-])cc1)NCCCCNc1ccnc2cc(Cl)ccc12
IC50 (Plasmodium falciparum [4]): 48.9 nM
IC50 (Plasmodium falciparum [2]): 23.5 nM
inhibition [3]: > 75%

Nc1ccc(/C=C/C(=O)NCCCNc2ccnc3cc(Cl)ccc23)cc1
IC50 (Plasmodium falciparum [4]): 135 nM
IC50 (Plasmodium falciparum [2]): 79.8 nM

COc1cc(NC(C)CCCN)c2ncccc2c1 (stereo not drawn) [PRIMAQUINE]
IC50 (Plasmodium berghei [1]): 7500 nM

CC(C)c1ccc(/C=C/C(=O)NCCCCNc2ccnc3cc(Cl)ccc23)cc1
Activity (Mus musculus [5]): Toxic
Activity (Plasmodium berghei [6]): inactive
Activity (Plasmodium berghei [7]): inactive
IC50 (Plasmodium berghei [1]): 2500 nM
IC50 (Plasmodium falciparum [4]): 15.6 nM
IC50 (Plasmodium falciparum [2]): 11 nM
inhibition [3]: 50%

O=C(/C=C/c1ccc([N+](=O)[O-])cc1)NCCCNc1ccnc2cc(Cl)ccc12
IC50 (Plasmodium falciparum [4]): 52.5 nM
IC50 (Plasmodium falciparum [2]): 23.7 nM
inhibition [3]: 50%

O=C(/C=C/c1ccc(F)cc1)NCCCNc1ccnc2cc(Cl)ccc12
IC50 (Plasmodium falciparum [4]): 47.7 nM
IC50 (Plasmodium falciparum [2]): 46.7 nM

CC(C)c1ccc(/C=C/C(=O)NCCCCN2CCOCC2)cc1
IC50 (Plasmodium berghei [1]): > 10000 nM
IC50 (Plasmodium falciparum [2]): > 10000 nM

COc1ccc(/C=C/C(=O)NCCCCCNc2ccnc3cc(Cl)ccc23)cc1
IC50 (Plasmodium berghei [1]): 2270 nM
IC50 (Plasmodium falciparum [2]): 50.3 nM

O=C(/C=C/c1ccc(F)cc1)NCCCCNc1ccnc2cc(Cl)ccc12
IC50 (Plasmodium berghei [1]): 1420 nM
IC50 (Plasmodium falciparum [4]): 39.9 nM
IC50 (Plasmodium falciparum [2]): 19.7 nM
inhibition [3]: 50%

O=C(/C=C/c1ccc(Br)cc1)NCCCNc1ccnc2cc(Cl)ccc12
IC50 (Plasmodium falciparum [4]): 50 nM
IC50 (Plasmodium falciparum [2]): 38.2 nM

CC(C)c1ccc(/C=C/C(=O)NCCCNc2ccnc3cc(Cl)ccc23)cc1
IC50 (Plasmodium falciparum [4]): 50.3 nM
IC50 (Plasmodium falciparum [2]): 38 nM

CC(C)c1ccc(/C=C/C(=O)NCCCCCNc2ccnc3cc(Cl)ccc23)cc1
IC50 (Plasmodium falciparum [2]): 31.5 nM
inhibition [3]: 50%

C[C@@H]1CC[C@H]2[C@@H](C)C(=O)O[C@@H]3O[C@@]4(C)CC[C@@H]1[C@]32OO4 [ARTEMISININ]
IC50 (Plasmodium falciparum [4]): 23.5 nM
IC50 (Plasmodium falciparum [2]): 9.5 nM
inhibition [3]: < 50%

O=C(/C=C/c1ccccc1[N+](=O)[O-])NCCCCNc1ccnc2cc(Cl)ccc12
IC50 (Plasmodium berghei [1]): 1090 nM
IC50 (Plasmodium falciparum [4]): 56.9 nM
IC50 (Plasmodium falciparum [2]): 38.3 nM
inhibition [3]: 50%

COc1ccc(/C=C/C(=O)OCCCCNc2ccnc3cc(Cl)ccc23)cc1
IC50 (Plasmodium berghei [1]): 6470 nM
IC50 (Plasmodium falciparum [2]): 122 nM
inhibition [3]: 50%

O=C(/C=C/c1ccc(Cl)cc1)NCCCCNc1ccnc2cc(Cl)ccc12
Activity (Mus musculus [5]): Toxic
Survival (Plasmodium berghei [6]; route intraperitoneal): 2 days
Survival (Plasmodium berghei [7]; route intraperitoneal): 2 days
IC50 (Plasmodium berghei [1]): 1440 nM
IC50 (Plasmodium falciparum [4]): 26.2 nM
IC50 (Plasmodium falciparum [2]): 11.6 nM
inhibition [3]: 50%

COc1ccc(/C=C/C(=O)NCCCCNc2ccncc2)cc1
IC50 (Plasmodium berghei [1]): > 10000 nM
IC50 (Plasmodium falciparum [2]): > 10000 nM

Cc1ccc(/C=C/C(=O)NCCCCNc2ccnc3cc(Cl)ccc23)cc1
IC50 (Plasmodium berghei [1]): 2360 nM
IC50 (Plasmodium falciparum [4]): 24.2 nM
IC50 (Plasmodium falciparum [2]): 16.9 nM

COc1ccc(/C=C/C(=O)NCCCCNc2ccnc3cc(Cl)ccc23)cc1
Activity (Mus musculus [8]): Non-toxic
Survival (Plasmodium berghei [9]): 2 days
Activity (Plasmodium berghei [6]): inactive
Activity (Plasmodium berghei [7]): inactive
Activity (Huh-7): Non-toxic
IC50 (Plasmodium berghei [1]): 2860 nM
IC50 (Plasmodium falciparum [4]): 30.6 nM
IC50 (Plasmodium falciparum [2]): 20 nM
inhibition [3]: 50%

O=C(/C=C/c1cccc(F)c1)NCCCCNc1ccnc2cc(Cl)ccc12
IC50 (Plasmodium berghei [1]): 1130 nM
IC50 (Plasmodium falciparum [4]): 50.9 nM
IC50 (Plasmodium falciparum [2]): 34.1 nM
inhibition [3]: 50%

Cc1ccc(/C=C/C(=O)NCCCNc2ccnc3cc(Cl)ccc23)cc1
IC50 (Plasmodium falciparum [4]): 55.9 nM
IC50 (Plasmodium falciparum [2]): 47.4 nM
